Experimental data: ChEMBL document CHEMBL5528013 (Eur J Med Chem, 2024)

Experiments:
MOLM-14 [1] = experiment: Antiproliferative activity against human MOLM-14 cells harboring FLT3-D835Y mutant assessed as inhibition of cell growth incubated for 72 hrs by resazurin dye based assay; type: functional; conditions: MOLM-14, 72 h
Summary of the method: (§1)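 Logarithmic-phase cells were seeded at 5000 per well and treated 24 h later, in triplicate, with various concentrations for 72 h. MOLM14 lines were grown in RPMI with 10 % FBS, and other lines per provider instructions, all at 37 °C and 5 % CO2. Resazurin was then added for 4–6 h and fluorescence read. GI50 was taken from percent growth versus DMSO control, fitted with a variable-slope normalized-response model; at least three runs.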

K562 = experiment: Antiproliferative activity against human K562 cells assessed as inhibition of cell growth incubated for 72 hrs by resazurin dye based assay; type: functional; conditions: K562, 72 h; summary of the method: as §1
MOLM-14 [2] = type: functional, cell-based; conditions: Homo sapiens, MOLM-14, 72 h
MOLM-14 [3] = experiment: Antiproliferative activity against human MOLM-14 cells assessed as inhibition of cell growth incubated for 72 hrs by resazurin dye based assay; type: functional; conditions: MOLM-14, 72 h; summary of the method: as §1

| SMILES | IC50 (MOLM-14 [1]) [nM] | IC50 (K562) [nM] | IC50 (MOLM-14 [2]) [nM] | IC50 (MOLM-14 [3]) [nM] |
| --- | --- | --- | --- | --- |
| Cn1cc(-c2ccn3c(-c4cccc(Nc5ccc(C(C)(C)C)cc5)n4)cnc3c2)cn1 | 41.9 | > 1000 | > 1000 | – |
| COC(=O)c1ccc(C)c(Nc2cccc(-c3cnc4cc(-c5cnn(C)c5)ccn34)n2)c1 | 177 | > 1000 | > 1000 | 233 |
| CCOC(=O)Cc1ccc(Nc2cccc(-c3cnc4cc(-c5cnn(C)c5)ccn34)n2)cc1 | 121 | > 1000 | > 1000 | 99 |
| COc1cc2/c(=N/c3ccc(Br)cc3F)nc[nH]c2cc1OCC1CCN(C)CC1 [VANDETANIB] | – | – | > 20000 | – |
| Cn1cc(-c2ccn3c(-c4cccc(Cl)n4)cnc3c2)cn1 | 228 | > 1000 | 458 | 28.7 |
| Cc1ccc(-n2nc(C(C)(C)C)cc2Nc2cccc(-c3cnc4cc(-c5cnn(C)c5)ccn34)n2)cc1 | 414 | > 1000 | > 1000 | 162 |
| Cc1ccc(-n2nc(C(C)(C)C)cc2Nc2cccc(-c3cnc4cc(-c5ccc(S(C)(=O)=O)cc5)ccn34)n2)cc1 | 613 | > 1000 | > 1000 | 278 |
| Cn1cc(-c2ccn3c(-c4cccc(Nc5ccc([N+](=O)[O-])cc5)n4)cnc3c2)cn1 | 5.19 | 923 | 314 | 6.82 |
| Cn1cc(-c2ccn3c(-c4cccc(Nc5cc(C(C)(C)C)nn5-c5ccc(F)cc5)n4)cnc3c2)cn1 | 56 | > 1000 | > 1000 | 18 |
| CC1CN(c2cccc(-c3cnc4cc(-c5cnn(C)c5)ccn34)n2)CCN1C(=O)OC(C)(C)C (stereo not given) | 353 | > 1000 | 426 | 101 |
| Cn1cc(-c2ccn3c(-c4cccc(N5CCN(C(=O)OC(C)(C)C)CC5)n4)cnc3c2)cn1 | 259 | > 1000 | 794 | 51.9 |
| Cn1cc(-c2ccn3c(-c4cccc(Nc5ccc(OC(F)(F)F)cc5)n4)cnc3c2)cn1 | 49.9 | > 1000 | 462 | 19.3 |
| Cn1cc(-c2ccn3c(-c4cccc(Nc5ccc(C(=O)OC(C)(C)C)cc5)n4)cnc3c2)cn1 | 76.6 | > 1000 | 792 | 76.6 |
| Cn1cc(-c2ccn3c(-c4cccc(Nc5ccc6c(c5)OCO6)n4)cnc3c2)cn1 | 4.91 | – | 920 | 6.09 |
| CC(C)(C)c1ccc(Nc2cccc(-c3cnc4cc(-c5ccc(S(C)(=O)=O)cc5)ccn34)n2)cc1 | 203 | > 1000 | > 1000 | 110 |
| Cn1cc(-c2ccn3c(-c4ccccc4Cl)cnc3c2)cn1 | > 1000 | > 1000 | > 1000 | 397 |
| CCc1nc(C(N)=O)c(Nc2ccc(N3CCC(N4CCN(C)CC4)CC3)c(OC)c2)nc1NC1CCOCC1 [GILTERITINIB] | – | > 1000 | – | – |
| Cn1cc(-c2ccn3c(-c4cccc(Nc5ccc(Cl)cc5)n4)cnc3c2)cn1 | 23.1 | 736 | 337 | 28.8 |
| Cn1cc(-c2ccn3c(-c4cccc(NCc5c(F)cccc5F)n4)cnc3c2)cn1 | 5.9 | 119 | 566 | 1.31 |

More lines, in order of falling IC50 (MOLM-14 [2]), values ahead:

| IC50 (MOLM-14 [1]) [nM] | IC50 (K562) [nM] | IC50 (MOLM-14 [2]) [nM] | IC50 (MOLM-14 [3]) [nM] | SMILES |
| --- | --- | --- | --- | --- |
| 591 | > 1000 | 304 | 29.5 | Cn1cc(-c2ccn3c(-c4cccc(Cl)c4)cnc3c2)cn1 |
| 3.62 | 927 | 294 | 9.03 | CCc1ccc(Nc2cccc(-c3cnc4cc(-c5cnn(C)c5)ccn34)n2)cc1 |
| 166 | > 1000 | 293 | 16.9 | Cn1cc(-c2ccn3c(-c4ccc(Cl)cc4)cnc3c2)cn1 |
| 2.46 | 115 | 259 | 4.03 | Cn1cc(-c2ccn3c(-c4cccc(Nc5cnccn5)n4)cnc3c2)cn1 |
| 1.41 | > 1000 | 238 | 3.25 | Cn1cc(-c2ccn3c(-c4cccc(Nc5ccc(N6CCOCC6)cc5)n4)cnc3c2)cn1 |
| 0.31 | 262 | 184 | 0.95 | Cn1cc(-c2ccn3c(-c4cccc(Nc5ccccc5C(F)(F)F)n4)cnc3c2)cn1 |
| 18.9 | > 1000 | 160 | 33.3 | Cn1cc(-c2ccn3c(-c4cccc(Nc5ccc(C(F)(F)F)cc5)n4)cnc3c2)cn1 |
| 8.91 | > 1000 | 142 | 13.5 | CC(C)c1ccc(Nc2cccc(-c3cnc4cc(-c5cnn(C)c5)ccn34)n2)cc1 |
| 48 | > 1000 | 135 | 18.3 | Cn1cc(-c2ccn3c(-c4cccc(Nc5ccc(C#N)cc5)n4)cnc3c2)cn1 |
| 27.5 | 960 | 105 | 6.95 | COc1cc(Nc2cccc(-c3cnc4cc(-c5cnn(C)c5)ccn34)n2)cc(OC)c1OC |
| 18.2 | > 1000 | 97.5 | 17.2 | Cn1cc(-c2ccn3c(-c4cccc(NC5CCN(C(=O)OC(C)(C)C)CC5)n4)cnc3c2)cn1 |
| 4.39 | > 1000 | 90.7 | 6.76 | C=Cc1ccc(Nc2cccc(-c3cnc4cc(-c5cnn(C)c5)ccn34)n2)cc1 |
| 5.32 | 688 | 54.2 | 4.3 | Cn1nc(C(C)(C)C)cc1Nc1cccc(-c2cnc3cc(-c4ccc(S(C)(=O)=O)cc4)ccn23)n1 |
| 2.59 | 210 | 32.6 | 3.8 | Cn1cc(-c2ccn3c(-c4cccc(Nc5cc(C(C)(C)C)nn5C)n4)cnc3c2)cn1 |
| 3.2 | 132 | 28.9 | 2.24 | Cn1cc(-c2ccn3c(-c4cccc(Nc5cccc(C(F)(F)F)c5)n4)cnc3c2)cn1 |
| 5.67 | 219 | 18.9 | – | Cc1ccc(Nc2cccc(-c3cnc4cc(-c5cnn(C)c5)ccn34)n2)cc1 |
| 1.65 | 274 | 14.4 | 2.38 | COc1ccccc1Nc1cccc(-c2cnc3cc(-c4cnn(C)c4)ccn23)n1 |
| 2.21 | > 1000 | 12.5 | 0.77 | Cn1cc(-c2ccn3c(-c4cccc(Nc5ccc(OCCN6CCCC6)cc5)n4)cnc3c2)cn1 |
| 0.87 | > 1000 | 9.98 | 1.72 | Cn1cc(-c2ccn3c(-c4cccc(Nc5ccc6c(c5)OCCO6)n4)cnc3c2)cn1 |
| 0.77 | > 1000 | 9.8 | 0.19 | Cn1cc(-c2ccn3c(-c4cccc(Nc5ccc(OCCN6CCCCC6)cc5)n4)cnc3c2)cn1 |
| 0.87 | 924 | 7.42 | 0.51 | CCN(CC)CCOc1ccc(Nc2cccc(-c3cnc4cc(-c5cnn(C)c5)ccn34)n2)cc1 |
| 1.83 | > 1000 | 7.1 | 1 | Cn1cc(-c2ccn3c(-c4cccc(Nc5ccc(OCCN6CCOCC6)cc5)n4)cnc3c2)cn1 |
